The nature of data set [1]: Tmax in CAnN.Cg-Foxnlnu/CrlCrlj mouse plasma at 100 mg/kg, po single dose measured up to 24 hrs by liquid chromatography tandem mass spectrometry. The format is ADME, organism-based.
Data set [2] in a line: Cmax in CAnN.Cg-Foxnlnu/CrlCrlj mouse plasma at 25 mg/kg, po single dose measured up to 24 hrs by liquid chromatography tandem mass spectrometry. It counts as ADME, organism-based. The arrangement: route oral, dose 25 mg/kg, time <=24.
The test system of the next data set is BaF3. The data set can be described thus: Ratio of IC50 for Mer in mouse BaF3 cells to IC50 for Axl in mouse BaF3 cells. It counts as cell-based.
The next data set addresses CYP2C9 (Homo sapiens, UniProt P11712). The data set can be described thus: Time dependent inhibition of CYP2C9 in human liver microsomes assessed as enzyme remaining activity using cocktail of probe CYP as substrate at 50 uM. The format is ADME. The following applies: probe cocktail of CYP probe substrates, read-out: Activity. Summed up: (§1)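 Time-dependent CYP inhibition in human liver microsomes, with test compound at 50 µM and a cocktail of probe CYP substrates.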

The next data set is filed under the species Homo sapiens. Briefly: Ratio of IC50 for Mer (unknown origin) to IC50 for Axl (unknown origin).
A short description of data set [3]: Tmax in CAnN.Cg-Foxnlnu/CrlCrlj mouse plasma at 50 mg/kg, po single dose measured up to 24 hrs by liquid chromatography tandem mass spectrometry. The format is ADME, organism-based.
Data set [4] in a line: Metabolic stability in mouse liver microsomes assessed as residual ratio at 0.1 uM for 30 mins. It counts as ADME, Microsome. The settings on record: read-out: Stabilty. Summed up:
(§2)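 Compound incubated at 0.1 µM for 30 min with human or mouse liver microsomes. Residual ratio of parent determined afterwards.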
Background: Liver microsomes are vesicles of endoplasmic reticulum, rich in cytochrome P450 enzymes.

The target of a further data set is CYP2C19 (Homo sapiens, UniProt P33261). The data set can be described thus: Time dependent inhibition of CYP2C19 in human liver microsomes assessed as enzyme remaining activity using cocktail of probe CYP as substrate at 50 uM. The settings on record: probe cocktail of CYP probe substrates, read-out: Activity. It counts as ADME. Summed up: as §1
Sequence of CYP2C19 (P33261 whole entry): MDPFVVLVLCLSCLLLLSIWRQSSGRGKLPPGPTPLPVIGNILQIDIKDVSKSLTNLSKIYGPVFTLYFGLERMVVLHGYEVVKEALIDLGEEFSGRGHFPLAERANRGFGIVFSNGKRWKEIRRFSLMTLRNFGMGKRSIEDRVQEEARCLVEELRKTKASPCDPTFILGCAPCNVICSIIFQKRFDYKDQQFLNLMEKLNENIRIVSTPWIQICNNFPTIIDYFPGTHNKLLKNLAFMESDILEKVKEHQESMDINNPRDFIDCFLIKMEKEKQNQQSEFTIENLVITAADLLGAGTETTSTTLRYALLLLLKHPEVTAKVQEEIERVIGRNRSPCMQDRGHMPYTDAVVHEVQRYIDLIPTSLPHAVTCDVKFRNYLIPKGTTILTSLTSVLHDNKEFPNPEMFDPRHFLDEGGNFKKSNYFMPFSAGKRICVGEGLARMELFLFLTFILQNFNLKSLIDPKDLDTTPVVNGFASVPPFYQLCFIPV
The target in another data set is T1, CYP1A2 (Homo sapiens, UniProt P05177).
T1 sequence (P05177 whole entry): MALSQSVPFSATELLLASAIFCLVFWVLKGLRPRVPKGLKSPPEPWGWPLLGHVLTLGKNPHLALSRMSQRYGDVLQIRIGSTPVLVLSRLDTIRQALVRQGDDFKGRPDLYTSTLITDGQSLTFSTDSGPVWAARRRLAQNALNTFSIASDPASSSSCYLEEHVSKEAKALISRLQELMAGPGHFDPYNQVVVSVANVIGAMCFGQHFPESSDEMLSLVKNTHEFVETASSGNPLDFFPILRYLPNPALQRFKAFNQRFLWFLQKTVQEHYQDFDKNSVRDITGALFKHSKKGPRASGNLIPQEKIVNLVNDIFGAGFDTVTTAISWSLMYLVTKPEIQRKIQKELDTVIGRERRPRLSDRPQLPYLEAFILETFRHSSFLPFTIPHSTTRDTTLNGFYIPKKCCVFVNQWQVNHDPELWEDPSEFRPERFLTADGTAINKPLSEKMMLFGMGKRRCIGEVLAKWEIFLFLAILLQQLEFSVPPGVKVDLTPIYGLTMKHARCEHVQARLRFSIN
Briefly: Time dependent inhibition of CYP1A2 in human liver microsomes assessed as enzyme remaining activity using cocktail of probe CYP as substrate at 50 uM. The format is ADME. The following applies: probe cocktail of CYP probe substrates, read-out: Activity. Summed up:
as §1

A short description of data set [5]: Metabolic stability in human liver microsomes assessed as residual ratio at 0.1 uM for 30 mins. The settings on record: read-out: Stabilty. The format is ADME, Microsome. An outline of the steps: as §2
The nature of data set [6]: Tmax in CAnN.Cg-Foxnlnu/CrlCrlj mouse plasma at 25 mg/kg, po single dose measured up to 24 hrs by liquid chromatography tandem mass spectrometry. The format is ADME, organism-based.
The nature of data set [7]: Cmax in CAnN.Cg-Foxnlnu/CrlCrlj mouse plasma at 50 mg/kg, po single dose measured up to 24 hrs by liquid chromatography tandem mass spectrometry. More on the design: route oral, dose 50 mg/kg, time <=24. The format is ADME, organism-based.
The nature of data set [8]: Permeability of compound by PAMPA assay. It counts as ADME. The settings on record: read-out: permeability. On the technique in general: In PAMPA a lipid-coated filter parts donor from acceptor wells.
A further data set concerns the target T2, CYP2C8 (Homo sapiens, UniProt P10632).
T2 sequence (P10632 whole entry): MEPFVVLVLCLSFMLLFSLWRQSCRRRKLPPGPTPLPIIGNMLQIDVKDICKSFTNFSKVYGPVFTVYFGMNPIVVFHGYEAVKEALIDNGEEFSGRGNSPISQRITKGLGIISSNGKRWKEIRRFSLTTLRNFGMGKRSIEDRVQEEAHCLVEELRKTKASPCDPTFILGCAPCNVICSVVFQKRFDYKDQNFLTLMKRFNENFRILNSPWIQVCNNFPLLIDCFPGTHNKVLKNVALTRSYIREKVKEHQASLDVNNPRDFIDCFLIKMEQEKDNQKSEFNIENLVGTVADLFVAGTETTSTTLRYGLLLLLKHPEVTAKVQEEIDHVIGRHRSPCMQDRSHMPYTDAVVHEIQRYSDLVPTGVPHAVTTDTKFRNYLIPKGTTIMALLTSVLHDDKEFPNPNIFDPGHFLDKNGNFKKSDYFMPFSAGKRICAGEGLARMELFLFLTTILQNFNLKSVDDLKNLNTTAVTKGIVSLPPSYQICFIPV
The data set can be described thus: Time dependent inhibition of CYP2C8 in human liver microsomes assessed as enzyme remaining activity using cocktail of probe CYP as substrate at 50 uM. The format is ADME. The settings on record: probe cocktail of CYP probe substrates, read-out: Activity. Summed up: as §1

A short description of data set [9]: Solubility in PBS. It counts as physicochemical. An outline of the steps: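 Solubility measured in Dulbecco's phosphate-buffered saline.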
Another data set concerns the target CYP2D6 (Homo sapiens, UniProt P10635). The data set can be described thus: Time dependent inhibition of CYP2D6 in human liver microsomes assessed as enzyme remaining activity using cocktail of probe CYP as substrate at 50 uM. The following applies: probe cocktail of CYP probe substrates, read-out: Activity. It counts as ADME. Summed up: as §1

Converted amounts (≈) assume the structure as drawn.

Data on one compound can be found in ChEMBL document CHEMBL4823291, “Discovery of 5,6,7,8-tetrahydropyrido[3,4-d]pyrimidine derivatives as novel selective Axl inhibitors” (Bioorg Med Chem Lett, 2021).

Sequence of CYP2C9 (P11712 whole entry): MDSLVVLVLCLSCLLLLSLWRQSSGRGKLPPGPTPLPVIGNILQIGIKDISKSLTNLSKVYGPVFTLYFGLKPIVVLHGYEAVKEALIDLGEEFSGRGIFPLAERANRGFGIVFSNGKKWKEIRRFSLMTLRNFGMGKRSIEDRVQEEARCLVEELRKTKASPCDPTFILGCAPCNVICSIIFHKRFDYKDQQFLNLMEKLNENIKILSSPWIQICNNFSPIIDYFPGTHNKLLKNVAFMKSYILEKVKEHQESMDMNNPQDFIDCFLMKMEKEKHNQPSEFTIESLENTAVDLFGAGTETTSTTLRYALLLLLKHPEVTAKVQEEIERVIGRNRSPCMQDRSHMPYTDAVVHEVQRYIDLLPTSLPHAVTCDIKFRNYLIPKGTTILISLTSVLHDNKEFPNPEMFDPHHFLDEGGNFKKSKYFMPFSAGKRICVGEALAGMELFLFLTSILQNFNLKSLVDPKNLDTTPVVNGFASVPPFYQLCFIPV
Sequence of CYP2D6 (P10635 whole entry): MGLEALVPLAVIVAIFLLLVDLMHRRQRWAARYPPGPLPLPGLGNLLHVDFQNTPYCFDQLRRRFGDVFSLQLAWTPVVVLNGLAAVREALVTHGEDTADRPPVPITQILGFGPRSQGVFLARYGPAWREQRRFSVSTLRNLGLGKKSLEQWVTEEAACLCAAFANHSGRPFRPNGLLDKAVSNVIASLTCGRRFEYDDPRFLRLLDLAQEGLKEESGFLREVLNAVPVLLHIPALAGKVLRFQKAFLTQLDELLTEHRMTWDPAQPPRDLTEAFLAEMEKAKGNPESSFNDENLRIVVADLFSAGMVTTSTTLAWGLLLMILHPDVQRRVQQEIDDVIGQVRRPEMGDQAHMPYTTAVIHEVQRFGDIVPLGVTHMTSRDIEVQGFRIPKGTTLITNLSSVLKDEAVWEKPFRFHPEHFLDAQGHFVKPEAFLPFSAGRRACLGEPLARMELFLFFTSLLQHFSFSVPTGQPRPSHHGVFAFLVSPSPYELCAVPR

One may read the Tmax as the time at which the peak concentration occurs. For orientation: Cmax means the maximum level reached in the sampled fluid or tissue. What is called solubility is the dissolved amount per volume that the medium holds. Low values mean little dissolved substance, high ones much dissolved substance. `Cc1ccc(-n2c(=O)c(C(=O)Nc3ccc(Oc4ncnc5c4CCN(CC4CCN(C)CC4)C5)c(F)c3)cn(C3CCCC3)c2=O)nc1`: the time to peak (Tmax) in [1] was determined as 1 h; in data set [3] it was 1 h; in [6] it was 2 h. The figures for the Cmax in data set [2] and in [7] were 2340 ng/mL and 5290 ng/mL, respectively. The Ratio IC50 was 6.4 with BaF3 and 37 in the data set listed under Homo sapiens. The activity at 50 µM was 87% on CYP2C9; 89% on CYP2C19; 82% on CYP1A2; 84% at CYP2C8; 83% at CYP2D6. For the same compound, the remaining at 0.5 h, 0.1 µM in [4] came to 66.3%; in [5], 99%. Also, the Papp in [8] was 0.91 ×10⁻⁶ cm/s. Besides, the solubility in [9] turned out to be 83 µM (≈ 55.5 µg/mL).
